Reference: ChEMBL document CHEMBL1138784, “Rational design, synthesis, and biological evaluation of bis(pyrimido[5,6,1-de]acridines) and bis(pyrazolo[3,4,5-kl]acridine-5-carboxamides) as new anticancer agents” (J Med Chem, 2004)

Columns and labels:
[1] = tested on: NCI-H460; experiment: Percent growth of lung NCI-H460 cell line was determined at 10e-6 M concentration after 48 hr of exposing; format: functional, Homo sapiens
How it was run: (§1)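 NCI sulforhodamine B screen. Cells seeded by growth rate, 24 h drug-free, then 48 h exposure to 10^-8, 10^-6 or 10^-5 M. Protein-stain optical density expressed as percent growth relative to untreated control (100%); negative values indicate cell kill.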

[2] = tested on: 786-0; experiment: Percent growth of renal 786-O cell line was determined at 10e-6 M concentration after 48 h of exposing; format: functional, Homo sapiens; how it was run: as §1
[3] = Cytotoxicity against human MKN45 cancer cell line was determined after 1 hr; format: cell-based; conditions: Cancer cell lines
How it was run: (§2)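 MTT colorimetric assay. Cells seeded by growth characteristics and preincubated 24 h, then exposed to drug for 1 h or 144 h at 37 °C, 5% CO2. H460M, MKN45 and PC-3 were grown in RPMI 1640 with 10% FCS. HCT116 was grown in D-MEM with 10% FBS and 2 mM glutamine.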

[4] = tested on: DU-145; experiment: Percent growth of prostate DU-145 cell line was determined at 10e-8 M concentration after 48 h of exposing; format: functional, Homo sapiens
[5] = Cytotoxicity against human LoVo cancer cell line was determined after 1 hr; format: cell-based
How it was run: (§3)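 MTT assay on doxorubicin-sensitive LoVo and resistant LoVo/Dx cells, 24 h preincubation, then 1 h or 144 h drug exposure at 37 °C, 5% CO2. IC50 in nM. Resistance index is IC50 on LoVo/Dx divided by IC50 on LoVo.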

[6] = tested on: LoVo; experiment: Ratio of IC50 against sensitive LoVo cell line and that of doxorubicin resistance LoVo cell line was determined after 1 hr exposure; format: functional, Homo sapiens
[7] = tested on: SNB-19; experiment: Percent growth of CNS SNB-19 cell line was determined at 10e-8 M concentration after 48 hr of exposing; format: functional, Homo sapiens; how it was run: as §1
[8] = tested on: OVCAR-4; experiment: Percent growth of ovarian OVCAR-4 cell line was determined at 10e-6 M concentration after 48 hr of exposing; format: functional, Homo sapiens; how it was run: as §1
[9] = Cytotoxicity against human PC3 cancer cell line was determined after 1 hr; format: cell-based; conditions: Cancer cell lines; how it was run: as §2
[10] = tested on: DU-145; experiment: Percent growth of prostate DU-145 cell line was determined at 10e-6 M concentration after 48 hr of exposing; format: functional, Homo sapiens
[11] = tested on: MCF7; experiment: Percent growth of breast MCF-7 cell line was determined at 10e-6 M concentration after 48 h of exposing; format: functional, Homo sapiens
[12] = tested on: MCF7; experiment: Percent growth of breast MCF-7 cell line was determined at 10e-5 M concentration after 48 hr of exposing; format: functional, Homo sapiens
[13] = tested on: MOLT-4; experiment: Percent growth of leukemia MOLT-4 cell line was determined at 10e-6 M concentration after 48 h of exposing; format: functional, Homo sapiens; how it was run: as §1
[14] = tested on: MCF7; experiment: Percent growth of breast MCF-7 cell line was determined at 10e-8 M concentration after 48 hr of exposing; format: functional, Homo sapiens
[15] = Cytotoxicity against human H460M cancer cell line was determined after 144 hr; format: functional, cell-based; conditions: Cancer cell lines; how it was run: as §2
[16] = Cytotoxicity against doxorubicin resistant LoVo cell line was determined against 1 hour; format: cell-based; conditions: Homo sapiens; how it was run: as §3
[17] = Cytotoxicity against human HCT116 cancer cell line was determined after 1 hr; format: cell-based; conditions: HCT-116, 1 h; how it was run: as §2
[18] = tested on: DU-145; experiment: Percent growth of prostate DU-145 cell line was determined at 10e-5 M concentration after 48 hr of exposing; format: functional, Homo sapiens
[19] = tested on: 786-0; experiment: Percent growth of renal 786-O cell line was determined at 10e-5 M concentration after 48 hr of exposing; format: functional, Homo sapiens; how it was run: as §1
[20] = tested on: HCT-116; experiment: Cytotoxicity against human HCT116 cancer cell line was determined after 144 hr; format: functional, cell-based; conditions: HCT-116, 144 h; how it was run: as §2
[21] = tested on: 786-0; experiment: Percent growth of renal 786-O cell line was determined at 10e-8 M concentration after 48 h of exposing; format: functional, Homo sapiens; how it was run: as §1
[22] = tested on: OVCAR-4; experiment: Percent growth of ovarian OVCAR-4 cell line was determined at 10e-5 M concentration after 48 hr of exposing; format: functional, Homo sapiens; how it was run: as §1
[23] = tested on: Nucleic Acid; experiment: Binding site preference is determined as the ratio of Poly (dA-dT)2 to Poly (dG-dC)2; format: nucleic-acid assay
How it was run: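 Ethidium displacement fluorometry at pH 7.0 (10 mM Na2HPO4, 10 mM NaH2PO4, 1 mM EDTA) with 1.26 μM ethidium bromide and 1 μM [poly(dA-dT)]2 or [poly(dG-dC)]2, 20 °C. Ex 546 nm, em 595 nm, drug added serially from a DMSO stock. Preference taken from the [AT]/[GC] ratio of C50 values, counted significant only below 0.7 or above 1.3.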

[24] = tested on: PC-3; experiment: Cytotoxicity against human PC3 cancer cell line was determined after 144 hr; format: functional, cell-based; conditions: PC-3, 144 h; how it was run: as §2
[25] = tested on: SW-620; experiment: Percent growth of colon SW-620 cell line was determined at 10e-8 M concentration after 48 hr of exposing; format: functional, Homo sapiens; how it was run: as §1
[26] = tested on: NCI-H460; experiment: Percent growth of lung NCI-H460 cell line was determined at 10e-8 M concentration after 48 hr of exposing; format: functional, Homo sapiens; how it was run: as §1
[27] = Cytotoxicity against human H460M cancer cell line was determined after 1 hr; format: cell-based; conditions: Cancer cell lines; how it was run: as §2
[28] = tested on: MOLT-4; experiment: Percent growth of leukemia MOLT-4 cell line was determined at 10e-8 M concentration after 48 hr of exposing; format: functional, Homo sapiens; how it was run: as §1
[29] = tested on: MOLT-4; experiment: Percent growth of leukemia MOLT-4 cell line was determined at 10e-5 M concentration after 48 hr of exposing; format: functional, Homo sapiens; how it was run: as §1
[30] = tested on: OVCAR-4; experiment: Percent growth of ovarian OVCAR-4 cell line was determined at 10e-8 M concentration after 48 hr of exposing; format: functional, Homo sapiens; how it was run: as §1
[31] = Percent growth of melanoma LOX IMV1 cell line was determined at 10e-6 M concentration after 48 hr of exposing; format: functional, Homo sapiens; how it was run: as §1
[32] = tested on: LoVo; experiment: Cytotoxicity against doxorubicin resistant LoVo cell line was determined against 144 hrs; format: functional, cell-based; conditions: Homo sapiens; how it was run: as §3
[33] = tested on: SNB-19; experiment: Percent growth of CNS SNB-19 cell line was determined at 10e-5 M concentration after 48 hr of exposing; format: functional, Homo sapiens; how it was run: as §1
[34] = tested on: SNB-19; experiment: Percent growth of CNS SNB-19 cell line was determined at 10e-6 M concentration after 48 hr of exposing; format: functional, Homo sapiens; how it was run: as §1
[35] = tested on: SW-620; experiment: Percent growth of colon SW-620 cell line was determined at 10e-6 M concentration after 48 hr of exposing; format: functional, Homo sapiens; how it was run: as §1
[36] = tested on: HT-29; experiment: Cytotoxicity is determined as the concentration required to inhibit the growth of human colon adenocarcinoma (HT-29) cell line; format: functional, cell-based
[37] = tested on: LoVo; experiment: Cytotoxicity against human LoVo cancer cell line was determined after 144 hr; format: functional, cell-based; how it was run: as §3
[38] = tested on: SW-620; experiment: Percent growth of colon SW-620 cell line was determined at 10e-5 M concentration after 48 hr of exposing; format: functional, Homo sapiens; how it was run: as §1
[39] = tested on: MKN-45; experiment: Cytotoxicity against human MKN45 cancer cell line was determined after 144 hr; format: functional, cell-based; conditions: MKN-45, 144 h; how it was run: as §2
[40] = tested on: NCI-H460; experiment: Percent growth of lung NCI-H460 cell line was determined at 10e-5 M concentration after 48 hr of exposing; format: functional, Homo sapiens; how it was run: as §1
[41] = Percent growth of melanoma LOX IMV1 cell line was determined at 10e-8 M concentration after 48 hr of exposing; format: functional, Homo sapiens; how it was run: as §1
[42] = Percent growth of melanoma LOX IMV1 cell line was determined at 10e-5 M concentration after 48 hr of exposing; format: functional, Homo sapiens; how it was run: as §1

With `CN(C)CCn1c(=O)c2ccc(NCCCN(C)CCCNc3ccc4c(=O)n(CCN(C)C)c(=O)n5c6ccc(O)cc6c(=O)c3c45)c3c(=O)c4cc(O)ccc4n(c1=O)c23` the Growth [1] was -23%, the Growth [2] was 1% and the IC50 [3] was under 0.001 nM. It also gave a Growth [4] of 32%, an IC50 [5] of 98 nM and a Resistance index [6] of 8.3. The Growth [7] was 34%, the Growth [8] was -37% and the IC50 [9] was 2 nM. For the same molecule, the Growth [10] was -6%, the Growth [11] was -1% and the Growth [12] was -32%. For the same molecule, the Growth [13] was -37%, the Growth [14] was 16% and the IC50 [15] was under 0.001 nM. For the same molecule, the IC50 [16] was 810 nM, the IC50 [17] was 0.06 nM and the Growth [18] was -42%. The Growth [19] was -52%, the IC50 [20] was under 0.001 nM and the Growth [21] was 36%. It also gave a Growth [22] of -36%, a Binding site preference [23] of 1.7 and an IC50 [24] of 0.01 nM. For the same molecule, the Growth [25] was 36%, the Growth [26] was 11% and the IC50 [27] was under 0.001 nM. The Growth [28] was -4%, the Growth [29] was -60% and the Growth [30] was 42%. The Growth [31] was -50%, the IC50 [32] was 59 nM and the Growth [33] was -17%. The Growth [34] was -4%, the Growth [35] was 10% and the IC50 [36] was under 0.1 nM. For the same molecule, the IC50 [37] was 3.9 nM, the Growth [38] was -8% and the IC50 [39] was under 0.001 nM. The Growth [40] was -60%, the Growth [41] was 20% and the Growth [42] was -77%.
`COc1ccc2c(c1)-c1nn(CCN(C)C)c3ccc(C(=O)NCCCN(C)CCCNC(=O)c4ccc5c6c(c7cc(OC)ccc7nc46)NN5CCN(C)C)c(c13)N2` gave a Growth [1] of 3%, a Growth [2] of 11% and an IC50 [3] of 51 nM. The Growth [4] was 70%, the IC50 [5] was 53 nM and the Resistance index [6] was 58. The Growth [7] was 47%, the Growth [8] was -5% and the IC50 [9] was over 100 nM. It also gave a Growth [10] of -8%, a Growth [11] of 7% and a Growth [12] of -18%. The Growth [13] was -28%, the Growth [14] was 66% and the IC50 [15] was 4.3 nM. The IC50 [16] was 3100 nM, the IC50 [17] was 120 nM and the Growth [18] was -21%. For the same molecule, the Growth [19] was -33%, the IC50 [20] was 43 nM and the Growth [21] was 53%. It also gave a Growth [22] of -54%, a Binding site preference [23] of 5.5 and an IC50 [24] of 39 nM. The Growth [25] was 44%, the Growth [26] was 23% and the IC50 [27] was 26 nM. For the same molecule, the Growth [28] was 19%, the Growth [29] was -28% and the Growth [30] was 71%. It also gave a Growth [31] of 3%, an IC50 [32] of 290 nM and a Growth [33] of -37%. It also gave a Growth [34] of 0%, a Growth [35] of 3% and an IC50 [36] of 3 nM. The IC50 [37] was 5.1 nM, the Growth [38] was -39% and the IC50 [39] was 13 nM. It also gave a Growth [40] of -58%, a Growth [41] of 46% and a Growth [42] of -80%.
